Active and inactive are the calls of the source. The rule behind the calls is not given here.
What was measured:
[1] = tested on: Escherichia coli; assay: Genotoxicity in Escherichia coli WP2uvrA assessed as number of revertants per plate at 15 ug/plate in presence of rat liver S9 fraction by Ames test (reference value: 42 +/- 6); type: toxicity
[2] = tested on: Salmonella typhimurium; assay: Genotoxicity in Salmonella typhimurium TA100 assessed as number of revertants per plate at 2 ug/plate in presence of rat liver S9 fraction by Ames test (reference value: 141 +/- 1); type: toxicity; details: salmonella enterica subsp. enterica serovar typhimurium
How it was run: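 TA100 positive control under S9 activation: 2-aminoanthracene at 2.0 μg/plate, plate incorporation, average revertants per plate.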

[3] = tested on: Salmonella typhimurium; assay: Genotoxicity in Salmonella typhimurium TA1537 assessed as number of revertants per plate at 2 ug/plate in presence of rat liver S9 fraction by Ames test (reference value: 11 +/- 4); type: toxicity; details: salmonella enterica subsp. enterica serovar typhimurium
[4] = tested on: Salmonella typhimurium; assay: Genotoxicity in Salmonella typhimurium TA1535 assessed as number of revertants per plate at 2 ug/plate in presence of rat liver S9 fraction by Ames test (reference value: 10); type: toxicity; details: salmonella enterica subsp. enterica serovar typhimurium
[5] = tested on: Salmonella typhimurium; assay: Genotoxicity in Salmonella typhimurium TA98 assessed as number of rrevertants per plate at 2 ug/plate in presence of rat liver S9 fraction by Ames test (reference value: 19 +/- 8); type: toxicity; details: salmonella enterica subsp. enterica serovar typhimurium
[6] = tested on: Escherichia coli; assay: Genotoxicity in Escherichia coli WP2uvrA assessed as number of revertants per plate at 1000 ug/plate in absence of rat liver S9 fraction by Ames test (reference value: 45 +/- 9); type: toxicity
[7] = tested on: Plasmodium falciparum; assay: Antimalarial activity against Plasmodium falciparum HB3 infected in human erythrocytes assessed as reduction in [3H]-hypoxanthine incorporation preincubated for 24 hrs followed by [3H]-hypoxanthine addition measured after 24 hrs by scintillation counting method; type: functional, cell-based
[8] = tested on: Plasmodium falciparum; assay: Antimalarial activity against intraerythrocytic stage of Plasmodium falciparum assessed as parasite reduction ratio at 10 times IC50 preincubated for 24 hrs followed by [3H]-hypoxanthine addition measured after 24 hrs by scintillation counting method; type: functional
How it was run: (§1)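 In vitro P. falciparum parasite reduction ratio assay run at 10×, 30× and 100× IC50. Derived parameters: lag phase (time to maximal killing), PRR (parasites killed per life cycle) and PCT99.9% (time to clear 99.9% of the initial parasite population).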

[9] = tested on: Plasmodium falciparum; assay: Antimalarial activity against Plasmodium falciparum NF54 infected in human erythrocytes assessed as reduction in [3H]-hypoxanthine incorporation preincubated for 24 hrs followed by [3H]-hypoxanthine addition measured after 24 hrs by scintillation counting method; type: functional, cell-based
[10] = tested on: Plasmodium falciparum; assay: Antimalarial activity against Plasmodium falciparum V1/S infected in human erythrocytes assessed as reduction in [3H]-hypoxanthine incorporation preincubated for 24 hrs followed by [3H]-hypoxanthine addition measured after 24 hrs by scintillation counting method; type: functional, cell-based
[11] = tested on: Plasmodium falciparum; assay: Antimalarial activity against Plasmodium falciparum TM90C2B infected in human erythrocytes assessed as reduction in [3H]-hypoxanthine incorporation preincubated for 24 hrs followed by [3H]-hypoxanthine addition measured after 24 hrs by scintillation counting method; type: functional, cell-based
[12] = tested on: Plasmodium falciparum; assay: Antimalarial activity against Plasmodium falciparum T9/94 infected in human erythrocytes assessed as reduction in [3H]-hypoxanthine incorporation preincubated for 24 hrs followed by [3H]-hypoxanthine addition measured after 24 hrs by scintillation counting method; type: functional, cell-based
[13] = tested on: Plasmodium falciparum; assay: Antimalarial activity against intraerythrocytic stage of Plasmodium falciparum assessed as time required to clear 99.9% of initial parasite population at 10 times IC50 preincubated for 24 hrs followed by [3H]-hypoxanthine addition measured after 24 hrs by scintillation counting method; type: functional; how it was run: as §1
[14] = tested on: Plasmodium falciparum; assay: Antimalarial activity against Plasmodium falciparum K1 infected in human erythrocytes assessed as reduction in [3H]-hypoxanthine incorporation preincubated for 24 hrs followed by [3H]-hypoxanthine addition measured after 24 hrs by scintillation counting method; type: functional, cell-based
[15] = tested on: Plasmodium falciparum; assay: Antimalarial activity against intraerythrocytic stage of Plasmodium falciparum assessed as time required for maximal killing effect at 10 times IC50 preincubated for 24 hrs followed by [3H]-hypoxanthine addition measured after 24 hrs by scintillation counting method; type: functional; how it was run: as §1
[16] = tested on: Plasmodium falciparum; assay: Antimalarial activity against Plasmodium falciparum Dd2 infected in human erythrocytes assessed as reduction in [3H]-hypoxanthine incorporation preincubated for 24 hrs followed by [3H]-hypoxanthine addition measured after 24 hrs by scintillation counting method; type: functional, cell-based
[17] = tested on: Plasmodium falciparum; assay: Antimalarial activity against Plasmodium falciparum TM90C2A infected in human erythrocytes assessed as reduction in [3H]-hypoxanthine incorporation preincubated for 24 hrs followed by [3H]-hypoxanthine addition measured after 24 hrs by scintillation counting method; type: functional, cell-based
[18] = tested on: Plasmodium berghei; assay: Antimalarial activity against Plasmodium berghei infected in Swiss Webster mouse assessed as mouse survival rate at 30 mg/kg administered once daily via oral gavage for 4 consecutive days beginning 1 hr after infection measured from day 4 to day 20 post infection relative to control; type: functional
How it was run: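 P. berghei-infected erythrocytes taken from a previously infected mouse were injected intraperitoneally. Oral dosing, once daily for 4 consecutive days, began 1 h after infection, in polyethylene glycol 300/propylene glycol/water (55/25/20 by weight). Chloroquine at 30 mg/kg was the positive control, with a vehicle-only group. Percent survival was recorded daily from day 4 to day 20.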

[19] = tested on: Plasmodium falciparum; assay: Antimalarial activity against Plasmodium falciparum 3D7 0087/N9 infected in NOD/SCID IL2R gamma null mouse assessed as decrease in parasitemia at 2.5 to 50 mg/kg up to 7 days post infection; type: functional, organism-based
How it was run: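 Human-erythrocyte-engrafted NODscidIL2Rγnull mice carrying P. falciparum Pf3D70087/N9 in peripheral blood; compound given orally once daily for four consecutive days.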

[20] = tested on: Salmonella typhimurium; assay: Genotoxicity in Salmonella typhimurium TA98 assessed as number of revertants per plate at 1 ug/plate in absence of rat liver S9 fraction by Ames test (reference value: 14 +/- 6); type: toxicity; details: salmonella enterica subsp. enterica serovar typhimurium
[21] = tested on: Plasmodium falciparum; assay: Antimalarial activity against Plasmodium falciparum 3D7 0087/N9 infected in NOD/SCID IL2R gamma null mouse assessed as decrease in parasitemia at 1 to 100 mg/kg up to 7 days post infection; type: functional, organism-based
How it was run: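 The P. falciparum 3D70087/N9 strain grew in the peripheral blood of NODscidIL2Rγnull mice engrafted with human erythrocytes. Compounds were given orally once a day for four consecutive days.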

[22] = tested on: Plasmodium falciparum; assay: Antimalarial activity against chloroquine-resistant Plasmodium falciparum W2 infected in human erythrocytes after 48 hrs by YOYO-1 dye based flow cytometric analysis; type: functional, cell-based; details: W2, 48 h
How it was run: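 P. falciparum W2 cultures were exposed to the compound for 48 h, with artemisinin and chloroquine as reference controls. IC50 was taken from two independent replicates.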

[23] = tested on: Salmonella typhimurium; assay: Genotoxicity in Salmonella typhimurium TA1537 assessed as number of revertants per plate at 75 ug/plate in absence of rat liver S9 fraction by Ames test (reference value: 19 +/- 9); type: toxicity; details: salmonella enterica subsp. enterica serovar typhimurium

Nc1ccc2cc3ccccc3cc2c1 [2-AMINOANTHRACENE]
Activity [1]: 311
Activity [2]: 550
Activity [3]: 82
Activity [4]: 163
Activity [5]: 524

COS(C)(=O)=O [METHANESULFONIC ACID METHYL ESTER]
Activity [6]: 357

CCc1nc(N)nc(N)c1-c1ccc(Cl)cc1 [PYRIMETHAMINE]
IC50 [7]: 3.38 µM
log(ratio) [8]: 2.9
IC50 [9]: 45 nM
IC50 [10]: > 20 µM
IC50 [11]: > 20 µM
IC50 [12]: 38 nM
T99.9% [13]: 61 h
IC50 [14]: > 20000 nM
Time [15]: 24 h
IC50 [16]: > 20000 nM
IC50 [17]: > 20 µM

CCN(CC)CCCC(C)Nc1ccnc2cc(Cl)ccc12 (stereo not given) [CHLOROQUINE]
survival at 30 mg/kg [18]: 100%
T99.9% [13]: 34 h
Time [15]: 0 h
Activity [19]: Active

O=C1C(O)=C([C@H]2CC[C@H](c3ccc(Cl)cc3)CC2)C(=O)c2ccccc21 [ATOVAQUONE]
log(ratio) [8]: 2.9
IC50 [9]: 1 nM
IC50 [11]: > 0.035 µM
T99.9% [13]: 81 h
IC50 [14]: 0.7 nM
Time [15]: 48 h
IC50 [16]: 2 nM

O=[N+]([O-])c1ccc2c(c1)Cc1ccccc1-2 [2-NITROFLUORENE]
Activity [20]: 162

C[C@@H]1CC[C@H]2[C@@H](C)C(=O)O[C@@H]3O[C@@]4(C)CC[C@@H]1[C@]32OO4 [ARTEMISININ]
Activity [21]: Active
log(ratio) [8]: >4.8
T99.9% [13]: <24 h
IC50 [22]: 6 nM
Time [15]: 0 h

Nc1c2ccccc2nc2ccccc12 [AMINACRINE]
Activity [23]: 430

Reference: ChEMBL document CHEMBL4038305, “Benzoxaborole Antimalarial Agents. Part 5. Lead Optimization of Novel Amide Pyrazinyloxy Benzoxaboroles and Identification of a Preclinical Candidate” (J Med Chem, 2017)
